# Bioassay records from PubChem BioAssay.
# HCT116 PTEN-null – suppresses growth of cells with PTEN deletion; HCT116 PTEN-null viability, CellTiter-Glo, 60 h; stronger effect = lower value; viability, % at 10 µM; 1.2% of 140,000 active; AID 827;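 active means viability at or below a set limit, 4 SD under the median of all tested compounds, cut at about 3.7% in these data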;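 further: PTEN knockout HCT116 line with beta catenin targeted HCT116 as companion control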
# H69AR inhibit – growth inhibitors of human H69AR lung tumor cells | 6% of 85,000 active | AID 598 | viability, % at 10 µM | H69AR lung tumor viability, ATP luminescence, 72 h; stronger effect = lower value;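 active means viability at or below 40%; inactive means viability above 40%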;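 further: multidrug resistant small cell line overexpressing MRP-1 efflux transporter; 100% = mean luminescence of untreated control wells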
# HUVEC inhibit – human endothelial cell proliferation inhibition; viability, % at 10 µM (by protocol); 1.1% of 86,000 active; HUVEC proliferation, CellTiter-Glo luminescence, 72 h; stronger effect = lower value;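 active means viability at or below 30%; inactive means viability above 30%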;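 further: 100% = median luminescence of DMSO-only cell control wells on each plate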
# Candida biofilm – kills Candida albicans biofilms; C. albicans biofilm + clotrimazole, Alamar Blue; inhibition, % at 6 µM; 0.14% of 85,000 active; AID 834;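 active means inhibition above 20%; inactive means inhibition below 20%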;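 further: preformed 24 hr biofilms exposed to compound for 48 hr; 0% = biofilm without compound and 100% = blank killed by clotrimazole plus chlorhexidine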
# HCT116 bCat-KO – beta-catenin-lacking colon tumor cell growth suppression; HCT116 beta-catenin knockout viability, CellTiter-Glo, 60 h; stronger effect = lower value; viability, % at 10 µM; 1.5% of 140,000 active; AID 818;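 active means viability at or under a set limit, the compound median less 4 SD, cut at about 6% in these data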;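 further: 0% = Hyamine 1622 control at 20 µM and 100% = untreated cell control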
# Lung fibro prol – blocks proliferation of human lung fibroblasts; LL 47 human lung fibroblast viability, ATP luminescence; stronger effect = lower value; viability, % at 10 µM; 1.1% of 85,000 active;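 active means viability at or below 50% in the single dose screen; inactive means viability above 50%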;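 further: compound exposure lasted 72 h before the ATP readout; 100% = median luminescence of untreated cell-only wells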
#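 Times – overnight cell rest, 72 h compound treatment at 37 °C · Test system – human lung fibroblast line LL 47, low passage · Amount – 1,150 cells in each well · Controls – cell-only wells, no compound · Doses – 0.1% DMSO in all compound wells · Measured by – CellTiter-Glo luminescence · Buffer or medium – IMEM plus 15% FBS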
# * hit, by the source's call; x = no result given. Many of the other results were omitted from the sample, so hits are more common in it than they were.
SMILES,HCT116 PTEN-null,H69AR inhibit,HUVEC inhibit,Candida biofilm,HCT116 bCat-KO,Lung fibro prol
O=C(NCCC1=CCCCC1)C1CCN(S(=O)(=O)c2ccc(Br)s2)CC1,71.2,x,x,x,69.7,x
COC(=O)CSc1ncccc1-c1nc2ccccc2[nH]1,98.6,82.3,103.7,6.7,83.1,100.0
Cc1cccc(-n2ncc3c(N4CCCc5ccccc54)ncnc32)c1,57.8,34.6*,86.5,6.6,75.5,94.2
Cc1csc(NC(=O)/C=C/c2ccc3c(c2)OCO3)n1,105.1,x,x,x,94.8,x
Cc1ccc2[nH]cc(C(=O)CCl)c2c1,2.3*,x,x,x,2.8*,x
CCC1Oc2ccc(C)cc2N(CC(=O)N(Cc2ccncc2)Cc2ccco2)C1=O (stereo not given),75.3,34.4*,95.6,-1.1,72.2,120.9
CN(C)S(=O)(=O)c1ccc2nc(NC(=O)c3cccs3)sc2c1,90.2,29.4*,78.8,-3.5,87.8,110.3
CN(/N=C/c1cccs1)c1cc(=O)n(C)c(=O)[nH]1,90.0,93.8,15.4*,5.7,89.1,104.2
Fc1ccc(-c2cc3nc4c(c(N5CCOCC5)n3n2)CCCC4)cc1,72.2,35.2*,53.5,9.6,77.2,79.9
CCCC1C2CN(C(C)C)CC=C2C(C#N)=C(N)C1(C#N)C#N (stereo not given),100.0,21.3*,93.5,3.5,103.2,97.3
COCCCNC(=O)c1ccc(Cn2c(=O)c3ccccc3n(Cc3ccccc3C#N)c2=O)cc1,51.6,18.3*,56.0,-1.4,55.1,72.4
O=C(Nc1ccc(Br)cc1F)c1cccnc1,89.3,x,x,x,84.2,x
Cc1sc2cc3c(c(C(=O)c4ccccc4)[n+]2c1C)-c1cccc2cccc-3c12,2.1*,x,x,x,2.2*,x
CN(c1cccc(Cl)c1)S(=O)(=O)c1cccc(C(=O)NC2=NCCS2)c1,43.7,39.8*,89.2,1.1,46.2,100.5
CCc1ccc(/C=c2\s/c(=C\C(=O)C(C)(C)C)[nH]c2=O)cc1,42.8,14.1*,47.3,5.3,46.1,83.7
Cc1ccsc1C(=O)N1CC(=O)Nc2ccccc21,69.9,30.4*,89.0,8.8,72.8,93.4
CC(C)(C)c1ccc(OCC(=O)N/N=C/c2cc(Br)ccc2OC(=O)c2ccco2)cc1,4.8,x,x,x,4.8*,x
O=C(CS(=O)c1ccc(C(F)(F)F)cc1[N+](=O)[O-])Oc1ccc(Cl)cc1 (stereo not given),85.5,20.6*,58.2,1.1,79.8,88.2
Nn1c(-c2cccs2)nc2sc3c(c2c1=O)CCCC3,50.1,31.4*,68.8,3.2,63.3,84.0
Cc1cccc(-n2nc(C(=O)c3ccco3)cc(-c3nc4ccccc4[nH]3)c2=N)c1,54.8,x,x,x,60.2,x
Cc1nc(NC(=O)CSc2nc3cccnc3n2C2CCCCC2)sc1C,68.0,28.9*,52.0,-0.2,90.1,14.0*
O=c1oc2ccccc2c(Nc2ccc3ccccc3c2)c1[N+](=O)[O-],35.1,18.9*,58.8,7.5,45.5,90.5
CCCSc1cc(NCCOC(=O)CCC)c([N+](=O)[O-])c2nonc12,21.2,x,x,x,21.1,x
C=CCn1c(SCC(=O)c2[nH]c(C)c(C(=O)OCC)c2C)nc2scc(-c3ccccc3)c2c1=O,1.3*,x,x,x,2.0*,x
COc1ccc(CCNC(=O)c2cc(-c3ccc(Cl)c(Cl)c3)oc2C)cc1,81.7,x,x,x,83.0,x
SMILES,HCT116 PTEN-null,H69AR inhibit,HUVEC inhibit,Candida biofilm,HCT116 bCat-KO,Lung fibro prol
COc1cccc(N2CCN(S(=O)(=O)c3ccc4nc(-c5ccccc5)[nH]c4c3)CC2)c1,89.6,12.9*,60.0,5.9,81.3,96.6
COc1ccc(C2CC(c3cccs3)=Nc3ccccc3S2)cc1 (stereo not given),24.5,17.4*,77.1,11.0,26.4,88.6
O=C(CCCc1ccccc1)NCc1ccc(F)cc1,97.7,x,x,x,99.2,x
Cn1cccc1Cc1nnc(SCC(=O)Nc2nc3ccccc3s2)n1CCc1ccccc1,74.9,5.4*,43.4,9.4,89.9,76.2
Cc1nc2sc3c(c2c2nc(-c4ccco4)nn12)CCCC3,76.7,9.1*,66.1,4.5,71.6,72.9
COCCn1cnc2c1c(=O)n(CC(=O)OCC(=O)NCC(F)(F)F)c(=O)n2Cc1ccccc1,95.4,x,x,x,88.5,x
CC(c1ccccc1)N1C(=O)c2ccccc2C1O (stereo not given),101.9,90.5,98.6,10.1,101.4,99.2
O=C(Nc1cccc(S(=O)(=O)NC2=NCCCCC2)c1)c1cc(-c2ccc(Cl)cc2)nc2ccccc12,83.5,x,x,x,85.1,x
CCSc1nnc(NC(=O)C(CC)(C(F)(F)F)C(F)(F)F)s1,68.8,35.6*,73.4,10.6,76.6,94.6
Cc1cc(C)c2sc(NNC(=O)c3ccc(S(=O)(=O)N4CCc5ccccc5C4)cc3)nc2c1,7.3,x,x,x,6.8,x
CCN1/C(=C/c2ccc3cc(C)ccc3[n+]2CC)Sc2ccccc21,1.3*,x,x,x,1.2*,x
O=C(CSc1nnc(SCc2ccc(Cl)cc2)s1)N/N=C/c1c(Cl)cccc1Cl,103,x,x,x,103,x
CCCCOC(=O)c1ccc(NC(=O)COC(=O)CSc2nc(C)cc(C)n2)cc1,96.2,x,x,x,94.6,x
CC(=O)N1CC(=O)N=C1SCC(=O)Nc1nc(-c2ccccc2)c(-c2ccccc2)s1,61.8,x,x,x,75.6,x
CS(=O)(=O)N1CCN(c2ccc([N+](=O)[O-])c(NCc3ccc(Cl)cc3)c2)CC1,5.9,x,x,x,2.2*,x
COc1cc(OC)c(-c2nc3cnccc3n2C)cc1OC,118.0,98.6,96.3,6.1,100.2,106.5
CN(C)CCCN1C(=O)c2cccc3c([N+](=O)[O-])ccc(c23)C1=O,1.6*,x,x,x,1.4*,x
COc1ccc(N2CCN(C(=O)c3ccc(OCc4c(C)noc4C)c(OC)c3)CC2)cc1,93.4,92.3,101.5,4.8,89.6,95.5
CN1CCN(CCCNC(=O)c2cc3c(-c4ccc(Cl)cc4)nn(C)c3s2)CC1,1.7*,4.5*,1.9*,-6.9,1.5*,14.2*
Cc1nnc(SCC(=O)N2c3ccccc3CC2C)[nH]c1=O (stereo not given),95.9,x,x,x,85.0,x
CCn1cc(/C=N/NC(=O)COc2cccc3cccnc23)c2ccccc21,94.6,x,x,x,95.3,x
CCn1c(SCc2nnc(-c3ccccc3)o2)nnc1-c1ccc(S(=O)(=O)N2CCCC2)cc1,87.1,90.7,96.1,1.8,88.6,97.8
Cc1ccc(NC(=O)Nc2cccc([N+](=O)[O-])c2)cc1F,6.8,x,x,x,14.5,x
O=C(CN1CCCCCC1)N/N=C/c1cccc(Cl)c1Cl,94.0,x,x,x,89.5,x
COCCCNC(=O)CCn1c(=O)c2ccccc2n(CC(=O)Nc2ccc(C)cc2C)c1=O,97.0,94.1,99.0,7.3,85.3,103.1
COc1ccccc1-c1cc(C(F)(F)F)nc(S(C)(=O)=O)n1,37.6,x,x,x,2.6*,x
